Only some compounds are listed: those with a hit (about 2.3% of all), similar ones and a draw of the others.
TPT1 inh: inhibitors of Candida albicans tRNA 2'-phosphotransferase TPT1 | recombinant caTPT1, FP RNA substrate dephosphorylation | inhibition, % at 5 µM | actives 0.81% (n = 300,000) | AID 1962;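 active = inhibition above the mean of all tested compounds plus 3 SD, set per screening campaign, cut at about 24% in these data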;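 note: plate controls were DMSO alone for no effect and ferristatin control at 100 nM for full effect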
HNF4A DNA FP: change in binding of human HNF4 alpha to DNA. P41235. HNF4a-FITC DNA binding, fluorescence polarization, 1 h. activity change, % at 10 µM. actives 0.3% (n = 360,000). AID 1224865; in the data active = activity change above about 30%, passing the limit was not always enough
Target sequence (P41235 whole entry, looked up): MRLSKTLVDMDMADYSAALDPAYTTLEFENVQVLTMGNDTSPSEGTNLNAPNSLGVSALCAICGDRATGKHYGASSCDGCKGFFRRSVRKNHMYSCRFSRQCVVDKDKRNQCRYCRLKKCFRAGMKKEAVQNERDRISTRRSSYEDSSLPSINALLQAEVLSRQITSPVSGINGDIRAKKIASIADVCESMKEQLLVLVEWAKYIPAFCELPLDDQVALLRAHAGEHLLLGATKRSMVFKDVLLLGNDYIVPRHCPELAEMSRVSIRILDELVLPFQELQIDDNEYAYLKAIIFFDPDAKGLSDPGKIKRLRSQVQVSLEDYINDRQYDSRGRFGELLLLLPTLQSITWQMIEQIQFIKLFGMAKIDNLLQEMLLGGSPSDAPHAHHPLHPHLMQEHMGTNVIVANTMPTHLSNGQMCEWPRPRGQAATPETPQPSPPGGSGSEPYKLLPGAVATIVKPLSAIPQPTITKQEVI
CSN deneddyl inh: blocks human CSN-mediated cullin deneddylation; Q92905; Purified CSN, SCF-Nedd8-OG deneddylation, fluorescence polarization; inhibition, % at 12.5 µM; actives 0.38% (n = 360,000); AID 651999;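 active = pattern-corrected inhibition above about 35%, with an unprinted fluorescence ratio check between 0.5 and 1.5, limit read from the data, passing the limit was not always enough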;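 note: 0% = enzyme with substrate and 100% = substrate without enzyme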
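assay system = purified human Csn5 enzyme expressed in HEK293T cells | amount = 0.24 nM enzyme | buffer or medium = Tris/NaCl/DTT buffer, pH 7.5 | reagent = 10 nM SCFSkp2-Nedd8OG | compound = one concentration, 12.5 µM, 0.25% DMSO | times = 90 min reaction at room temperature | signal = FP | read-out basis = % inhibition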
CRFBP-R2 block: blocks CRF-induced signaling of the CRF-BP/CRF-R2 complex; inhibition, % at 11.8 µM; HEK293 CRF-R2/CRF-BP, CRF-induced calcium fluorescence; actives 0.59% (n = 350,000);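 active = inhibition of the ligand-induced calcium signal above about 50% at the single tested concentration, limit read from the data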
CRFR2-BP ag: CRF-BP/CRF-R2 complex agonism. HEK293 CRF-R2/CRF-BP, calcium dye fluorescence (FLIPR); percent of saturating CRF peptide response. activation, % at 13.2 µM. actives 0.46% (n = 350,000);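 active = activation of at least 50%, plus an integration ratio under a set limit after plate pattern correction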;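 note: plate controls were neutral control wells without compound for no effect and CRF at EC100 for full effect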
Rpn11 block: Rpn11 (human) deubiquitinase inhibition | O00487 | human 26S proteasome, Ub4-pepOG fluorescence polarization; 20S core pre-blocked with epoxomicin | calls only at 20 µM | actives 0.59% (n = 360,000);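 active = inhibition at 20 µM, scaled to each plate's controls, above about 33%, limit read from the data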
An asterisk follows results filed as active; i = inactive; nt = not tested or not shown; + = active, no number.

SMILES | TPT1 inh | HNF4A DNA FP | CSN deneddyl inh | CRFBP-R2 block | CRFR2-BP ag | Rpn11 block
COc1cc(N2CCOCC2)ccc1/C=C1\C(=O)NC(=O)N(Cc2cccs2)C1=O | 23 | 1 | 18 | -7 | 2 | i
Cc1ccc2c(c1)Oc1ccccc1N=C2 | nt | 1 | 4 | 65* | 1 | i
Cc1c(C=C2C(=O)N(C)C(=S)N(C)C2=O)c2ccccc2n1CC(=O)NCC1CCCO1 (centres undefined) | nt | 4 | 6 | -6 | 1 | +
COc1ccc(CC2(CCc3ccncc3)C(=O)NC(=O)NC2=O)cc1 | 1 | -1 | 0 | 7 | -1 | i
CCOC(=O)c1c(C)[nH]c(C)c1C(=O)C(Cc1ccccc1)N(C)C (centres undefined) | 2 | -1 | 1 | 3 | -1 | i
CCn1nc(-c2ccccc2)nc2c(=O)n(C)c(=O)nc1-2 | -105 | 2 | 2 | -27 | 7 | i
CC1(C)CSC(=NCc2ccccc2)N1 | -1 | 7 | 1 | 4 | 191* | i
CC(=O)N1CCC(N2CCCC(C(=O)c3cccc(Cl)c3)C2)CC1 (centres undefined) | -6 | 3 | 0 | 67* | 2 | i
COC(=O)C1=C(C(=O)OC)SC2(S1)C(C(=O)OC)=C(C(=O)OC)Sc1c2ssc1=O | nt | 18 | 13 | -12 | 15 | +
CCCCCCCCCCOC(=O)CCN1CC1 | nt | -7 | 1 | 51* | 8 | i
COC(=O)C12CCc3c(ccc4cc(OC)ccc34)C1=CC(=O)C2 (centres undefined) | nt | -1 | -4 | 60* | -2 | i
O=C(Cc1ccccc1)N1CCN(CC2CC3C=CC2C3)CC1 (centres undefined) | -1 | 1 | -3 | -15 | -1 | i
CN(C)Cc1c[nH]c2cc([N+](=O)[O-])ccc12 | nt | 0 | 0 | -28 | 4 | i
CNc1ccc2oc(C[C@H]3O[C@@]4(CC[C@H]3C)O[C@H]([C@H](C)C(=O)c3ccc[nH]3)[C@H](C)C[C@H]4C)nc2c1C(=O)O | 3 | -3 | -2 | -229 | 211* | i
CC(C)(C)N1C(=O)NC(=O)/C(=C\c2ccc3c(c2)CCN3CCCCl)C1=O | 14 | 17 | 39* | 9 | 11 | nt
Cc1ccccc1[N+](=O)[O-] | nt | -1 | 4 | 51* | 13 | i
O=C(COc1ccccc1)N1CCN(CCN2C(=O)c3cccc4cccc(c34)C2=O)CC1 | -3 | 0 | -1 | -19 | -5 | i
COC(=O)C1=C(c2ccc(-c3ccccc3)c(F)c2)C[C@@H]2CC[C@H]1N2C(=O)N1CCC(O)CC1 | nt | -3 | 2 | 5 | -3 | i
COCCCn1c(-c2ccc(OC)cc2)cc(C(=O)NC2CCCCCCC2)c1C | 0 | -1 | -1 | 86* | -3 | i
Cc1cccc(C)c1-n1nnnc1C(c1cccs1)N1CCC(n2c(=O)[nH]c3ccccc32)CC1 (centres undefined) | nt | 11 | 68* | nt | nt | i
COc1cccc(CC(=O)N(C)C2CCCN(Cc3ccccc3F)C2)c1 (centres undefined) | 6 | 0 | -2 | 6 | -3 | i
O=C1NC(=O)C(=Cc2cn(CCOc3ccc4c(c3)OCO4)c3ccccc23)C(=O)N1 | 17 | -1 | 35 | -57 | 59* | nt
COc1ccc(CC(=O)Nc2ccc3c(C(F)(F)F)cc(=O)oc3c2)cc1OC | 10 | 4 | 4 | 2 | 3 | i
COc1ccc(OC)c(-n2c(O)c(/C=C3\C=Nc4ccccc43)c(=O)[nH]c2=O)c1 | 15 | 1 | 5 | -17 | -1 | i
O=C(NC1CCCCC1)N1Cc2cc(-c3cccc(F)c3)ccc2-n2nncc2C1 | nt | 5 | 145* | nt | nt | i
CCOC(=O)c1ccc(NC(=O)N2CC3CC(C2)c2cccc(=O)n2C3)cc1 (centres undefined) | -5 | 2 | 2 | -5 | 4 | i
Cc1cccc(OP(N)(=O)Oc2cccc(C)c2C)c1C | -1 | 0 | 0 | 1 | 0 | i
CCN1/C(=C/C=C/C2=[N+](CC)c3ccccc3C2(C)C)C(C)(C)c2ccccc21 | nt | -94 | -72 | -43 | 139* | nt
CCOP(=O)(OCC)C(NC(=O)c1ccccc1C)C(Cl)(Cl)Cl (centres undefined) | 3 | 2 | 2 | 4 | -1 | i
O=c1[nH]c(=O)n(C2CCCCC2)c(O)c1C1NCCc2ccccc21 (centres undefined) | 5 | 2 | 4 | 2 | 2 | i

Assay outcomes (PubChem BioAssay)
